From ChEMBL document CHEMBL1125116 (J Med Chem, 1990)

Assays:
[1] = tested on: Rattus norvegicus; experiment: Biodistribution of [125I]IBF in striatum was determined in rats 120 minutes after intraveneous injection; assay type: ADME, organism-based; settings: in vivo, iv, 2 h
[2] = tested on: Rattus norvegicus; experiment: Biodistribution of [125I]IBF in thyroid was determined in rats 15 minutes after intraveneous injection; assay type: ADME, organism-based, Thyroid gland; settings: in vivo, iv, 0.25 h
How it was run: (§1)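 Male Sprague–Dawley rats (225–300 g) with free access to food and water were anesthetized with halothane. Each received 0.2 mL saline containing 8–10 μCi [125I]IBF into the femoral vein and was killed by cardiac excision under halothane at set times. Organs were weighed and gamma-counted, and uptake was calculated against diluted aliquots of the injected dose.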

[3] = tested on: Rattus norvegicus; experiment: Biodistribution of [125I]IBF in thyroid was determined in rats 2 minutes after intraveneous injection; assay type: ADME, organism-based, Thyroid gland; settings: in vivo, iv; how it was run: as §1
[4] = tested on: Rattus norvegicus; experiment: Biodistribution of [125I]IBF in thyroid was determined in rats 30 minutes after intraveneous injection; assay type: ADME, organism-based, Thyroid gland; settings: in vivo, iv, 0.5 h; how it was run: as §1
[5] = tested on: Rattus norvegicus; experiment: Biodistribution of [125I]IBF in thyroid was determined in rats 60 minutes after intraveneous injection; assay type: ADME, organism-based, Thyroid gland; settings: in vivo, iv, 1 h; how it was run: as §1
[6] = tested on: Rattus norvegicus; experiment: Biodistribution of [125I]IBF in thyroid was determined in rats 120 minutes after intraveneous injection; assay type: ADME, organism-based, Thyroid gland; settings: in vivo, iv, 2 h; how it was run: as §1
[7] = tested on: Rattus norvegicus; experiment: Biodistribution of [125I]IBF was in skin determined in rats 2 minutes after intraveneous injection; assay type: ADME, organism-based, Zone of skin; settings: in vivo, iv; how it was run: as §1
[8] = tested on: Rattus norvegicus; experiment: Biodistribution of [125I]-IBF in liver was determined in rats 60 minutes after intraveneous injection; assay type: ADME, organism-based; settings: in vivo, iv, 1 h
How it was run: (§2)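 Male Sprague–Dawley rats (225–300 g) with free access to food and water. Under halothane anesthesia they received [125I]IBF (8–10 μCi in 0.2 mL saline) into the femoral vein. Rats were killed by cardiac excision under halothane at the stated time. Organs were weighed and gamma-counted, and % dose/organ was taken against diluted aliquots of the injectate. Blood was assumed to be 7% of body weight and muscle 40%.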

[9] = tested on: Rattus norvegicus; experiment: Biodistribution of [125I]IBF in liver was determined in rats 120 minutes after intraveneous injection; assay type: ADME, organism-based; settings: in vivo, iv, 2 h; how it was run: as §2
[10] = tested on: Rattus norvegicus; experiment: Biodistribution of [125I]IBF in lung was determined in rats 15 minutes after intraveneous injection; assay type: ADME, organism-based; settings: in vivo, iv, 0.25 h; how it was run: as §2
[11] = tested on: Rattus norvegicus; experiment: Biodistribution of [125I]IBF in lung was determined in rats 2 minutes after intraveneous injection; assay type: ADME, organism-based; settings: in vivo, iv; how it was run: as §2
[12] = tested on: Rattus norvegicus; experiment: Biodistribution of [125I]IBF in lung was determined in rats 30 minutes after intraveneous injection; assay type: ADME, organism-based; settings: in vivo, iv, 0.5 h; how it was run: as §2
[13] = tested on: Rattus norvegicus; experiment: Biodistribution of [125I]IBF in lung was determined in rats 60 minutes after intraveneous injection; assay type: ADME, organism-based; settings: in vivo, iv, 1 h; how it was run: as §2
[14] = tested on: Rattus norvegicus; experiment: Biodistribution of [125I]IBF in lung was determined in rats 120 minutes after intraveneous injection; assay type: ADME, organism-based; settings: in vivo, iv, 2 h; how it was run: as §2
[15] = tested on: Rattus norvegicus; experiment: Biodistribution of [125I]IBF in muscle was determined in rats 15 minutes after intraveneous injection; assay type: ADME, organism-based, Muscle tissue; settings: in vivo, iv, 0.25 h; how it was run: as §2
[16] = tested on: Rattus norvegicus; experiment: Biodistribution of [125I]IBF in muscle was determined in rats 2 minutes after intraveneous injection; assay type: ADME, organism-based, Muscle tissue; settings: in vivo, iv; how it was run: as §2
[17] = tested on: Rattus norvegicus; experiment: Biodistribution of [125I]IBF in muscle was determined in rats 30 minutes after intraveneous injection; assay type: ADME, organism-based, Muscle tissue; settings: in vivo, iv, 0.5 h; how it was run: as §2
[18] = tested on: Rattus norvegicus; experiment: Biodistribution of [125I]IBF in muscle was determined in rats 60 minutes after intraveneous injection; assay type: ADME, organism-based, Muscle tissue; settings: in vivo, iv, 1 h; how it was run: as §2
[19] = tested on: Rattus norvegicus; experiment: Biodistribution of [125I]-IBF in muscle was determined in rats 120 minutes after intraveneous injection; assay type: ADME, organism-based, Muscle tissue; settings: in vivo, iv, 2 h; how it was run: as §2
[20] = tested on: Rattus norvegicus; experiment: Biodistribution of [125I]IBF in skin was determined in rats 30 minutes after intraveneous injection; assay type: ADME, organism-based, Zone of skin; settings: in vivo, iv, 0.5 h; how it was run: as §2
[21] = tested on: Rattus norvegicus; experiment: Biodistribution of [125I]-IBF in skin was determined in rats 60 minutes after intraveneous injection; assay type: ADME, organism-based, Zone of skin; settings: in vivo, iv, 1 h; how it was run: as §2
[22] = tested on: Rattus norvegicus; experiment: Biodistribution of [125I]-IBF in skin was determined in rats 120 minutes after intraveneous injection; assay type: ADME, organism-based, Zone of skin; settings: in vivo, iv, 2 h; how it was run: as §2
[23] = tested on: Rattus norvegicus; experiment: Biodistribution of [125I]IBF in skin was determined in rats 15 minutes after intraveneous injection; assay type: ADME, organism-based, Zone of skin; settings: in vivo, iv, 0.25 h; how it was run: as §2
[24] = tested on: Rattus norvegicus; experiment: Biodistribution of [125I]IBF in spleen was determined in rats 15 minutes after intraveneous injection; assay type: ADME, organism-based; settings: in vivo, iv, 0.25 h; how it was run: as §2
[25] = tested on: Rattus norvegicus; experiment: Biodistribution of [125I]IBF in spleen was determined in rats 2 minutes after intraveneous injection; assay type: ADME, organism-based; settings: in vivo, iv; how it was run: as §2
[26] = tested on: Rattus norvegicus; experiment: Biodistribution of [125I]IBF in spleen was determined in rats 30 minutes after intraveneous injection; assay type: ADME, organism-based; settings: in vivo, iv, 0.5 h; how it was run: as §2
[27] = tested on: Rattus norvegicus; experiment: Biodistribution of [125I]IBF in spleen was determined in rats 60 minutes after intraveneous injection; assay type: ADME, organism-based; settings: in vivo, iv, 1 h; how it was run: as §2
[28] = tested on: Rattus norvegicus; experiment: Biodistribution of [125I]IBF in spleen was determined in rats 120 minutes after intraveneous injection; assay type: ADME, organism-based; settings: in vivo, iv, 2 h; how it was run: as §2
[29] = tested on: Rattus norvegicus; experiment: Biodistribution of [125I]-IBF in heart was determined in rats 60 minutes after intraveneous injection; assay type: ADME, organism-based; settings: in vivo, iv, 1 h; how it was run: as §2
[30] = Biodistribution of [125I]IBF in blood was determined in rats 30 minutes after intraveneous injection; settings: rat, in vivo, iv, 0.5 h

Question: With `CCN1CCC[C@H]1CNC(=O)c1cc(I)cc2c1OCC2` as the compound, how does the Dose/gram [1] read?
Answer: 0.444 % dose/g

Question: What about the Dose/organ [2] of the same compound?
Answer: 0.03%

Question: And the Dose/organ [3]?
Answer: 0.06%

Question: What about the Dose/organ [4] of the same compound?
Answer: 0.02%

Question: What about the Dose/organ [5] of the same compound?
Answer: 0.02%

Question: What about the Dose/organ [6] of the same compound?
Answer: 0.08%

Question: What about the Dose/organ [7] of the same compound?
Answer: 8.54%

Question: What about the Dose/organ [8] of the same compound?
Answer: 9.84%

Question: And the Dose/organ [9]?
Answer: 3.95%

Question: And the Dose/organ [10]?
Answer: 1.85%

Question: And the Dose/organ [11]?
Answer: 6.14%

Question: And the Dose/organ [12]?
Answer: 0.82%

Question: What about the Dose/organ [13] of the same compound?
Answer: 0.37%

Question: What about the Dose/organ [14] of the same compound?
Answer: 0.12%

Question: What about the Dose/organ [15] of the same compound?
Answer: 14.36%

Question: What about the Dose/organ [16] of the same compound?
Answer: 11.25%

Question: What about the Dose/organ [17] of the same compound?
Answer: 9%

Question: What about the Dose/organ [18] of the same compound?
Answer: 4.97%

Question: What about the Dose/organ [19] of the same compound?
Answer: 2.3%

Question: What about the Dose/organ [20] of the same compound?
Answer: 5.34%

Question: And the Dose/organ [21]?
Answer: 2.38%

Question: What about the Dose/organ [22] of the same compound?
Answer: 1.18%

Question: What about the Dose/organ [23] of the same compound?
Answer: 8.46%

Question: And the Dose/organ [24]?
Answer: 0.58%

Question: And the Dose/organ [25]?
Answer: 0.96%

Question: And the Dose/organ [26]?
Answer: 0.31%

Question: And the Dose/organ [27]?
Answer: 0.09%

Question: And the Dose/organ [28]?
Answer: 0.03%

Question: And the Dose/organ [29]?
Answer: 0.05%

Question: And the Dose/organ [30]?
Answer: 1.26%
